# MBD2 DNA inh – MBD2-methylated oligo binding inhibition | inhibition, % at 4.4 µM | 370,000 tested, 0.31% active | Q9UBB5 | TR-FRET, MBD2 binding to methylated oligonucleotide | AID 686964; in the data active means inhibition above about 13%
# rCAG binder – molecules binding r(CAG) RNA repeats; AID 651821; r(CAG) RNA repeat, TO-PRO-1 dye displacement fluorescence; 370,000 tested, 1.3% active; inhibition, % at 3 µM;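 active means inhibition above the plate cutoff, the mean of all test compounds on that plate plus 3 SD, cut at about 35% in these data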;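 further: 0% = DMSO alone and 100% = 100 µM mitoxantrone as full dye displacement; higher means more dye released from RNA so lower well fluorescence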
# UHRF1 MBD2 ctr – UHRF1 methyl-DNA binding inhibition. Q96T88. UHRF1 binding to methylated oligo, TR-FRET. inhibition, % at 4.4 µM. 370,000 tested, 0.75% active. AID 687016; in the data active means inhibition above about 21%;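 further: UHRF1 SRA domain binding a hemimethylated CpG hairpin DNA probe; 0% = median of test compound wells and 100% = reference inhibitor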
# Target sequence (Q96T88 whole entry, looked up, the tested form may be a part): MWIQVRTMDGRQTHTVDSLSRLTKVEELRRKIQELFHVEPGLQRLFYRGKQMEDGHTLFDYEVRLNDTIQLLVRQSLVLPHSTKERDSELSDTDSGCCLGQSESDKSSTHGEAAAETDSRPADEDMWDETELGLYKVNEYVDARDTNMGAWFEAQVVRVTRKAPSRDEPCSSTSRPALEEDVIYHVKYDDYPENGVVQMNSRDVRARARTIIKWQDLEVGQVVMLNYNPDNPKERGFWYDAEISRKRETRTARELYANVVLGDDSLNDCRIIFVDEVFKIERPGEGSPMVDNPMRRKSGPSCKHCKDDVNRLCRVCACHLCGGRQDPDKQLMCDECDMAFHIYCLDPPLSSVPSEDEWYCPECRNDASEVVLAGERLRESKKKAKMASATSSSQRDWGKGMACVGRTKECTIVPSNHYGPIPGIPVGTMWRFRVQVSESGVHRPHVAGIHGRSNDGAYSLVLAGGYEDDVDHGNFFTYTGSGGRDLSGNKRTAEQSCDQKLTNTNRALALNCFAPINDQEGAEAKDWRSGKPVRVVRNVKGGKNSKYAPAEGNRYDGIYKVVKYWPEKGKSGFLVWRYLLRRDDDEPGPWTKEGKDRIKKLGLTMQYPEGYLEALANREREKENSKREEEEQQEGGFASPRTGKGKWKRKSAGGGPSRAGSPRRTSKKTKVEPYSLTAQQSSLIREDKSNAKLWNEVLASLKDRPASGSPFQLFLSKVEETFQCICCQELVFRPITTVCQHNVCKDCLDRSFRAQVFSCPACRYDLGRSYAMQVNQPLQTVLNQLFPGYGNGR
# CSN inh – CSN deneddylation inhibition | Q92905 | Purified CSN, SCF-Nedd8-OG deneddylation, fluorescence polarization | inhibition, % at 12.5 µM | 360,000 tested, 0.38% active;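 active means pattern-corrected inhibition above about 35%, with an unprinted fluorescence ratio check between 0.5 and 1.5, limit read from the data, passing the limit was not always enough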;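 further: 0% = enzyme with substrate and 100% = substrate without enzyme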
#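 Material: human Csn5 produced in HEK293T cells; Input: enzyme 0.24 nM; Reagent: SCFSkp2-Nedd8OG substrate at 10 nM final; Dosing: 12.5 µM compound; Incubation: 90 min reaction at room temperature; Detection: fluorescence polarization of the substrate; Evaluation: % inhibition of substrate cleavage by Csn5; Control set: substrate-only high control, full reaction low control.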
# ATG4B inhibitor – blocks human ATG4B protease cleavage of LC3 substrate; Q9Y4P1; ATG4B cleavage of LC3-PLA2, NBD-HPC fluorescence, 1 h; inhibition, % at 8.33 µM; 340,000 tested, 0.51% active; AID 504462; in the data active means inhibition above about 40%
# LEDGF integ inh – blocks HIV-1 LEDGF/p75-dependent DNA integration; TR-FRET IN-LEDGF/p75 DNA integration, Eu/Cy5; 370,000 tested, 0.64% active; AID 743269; inhibition, % at 3.7 µM;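 active means inhibition above the screen-wide mean plus 3 SD, cut at about 13% in these data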;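 further: signal is the Cy5 over europium emission ratio at 671 and 618 nm; 0% = plate median of compound wells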
# IN multimer up – HIV-1 integrase multimerization activation, counter-screen; AID 1053131; activation, % at 7.7 µM; TR-FRET HIV-1 integrase multimerization, biochemical; shares compounds with LEDGF integ inh; 2,000 tested, 17% active; in the data active means activation above about 8.9%
# TR-FRET interf – counter-screen for LEDGF/p75 integration inhibitors: TR-FRET optical interference; TR-FRET optical interference counterscreen, HIV-1 IN multimerization; AID 1053135; shares compounds with LEDGF integ inh; inhibition, % at 7.7 µM; 2,000 tested, under 10 active;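 active means inhibition above the mean over all tested compounds plus 3 SD, which no compound reached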;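 further: 0% = integrase with antibodies and DMSO and 100% = antibodies without integrase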
# LEDGF integ conf – confirmation of HIV-1 LEDGF/p75-dependent integration inhibitors | shares compounds with LEDGF integ inh | AID 1053136 | 2,000 tested, 36% active | TR-FRET LEDGF/p75-dependent HIV-1 integration, biochemical | inhibition, % at 3.7 µM; in the data active means inhibition above about 14%
# * hit, by the source's call; · = not tested or not shown. Rows were chosen to be rich in hits. Some 3.1% of all compounds tested hit in one or more screens of this group.
SMILES,MBD2 DNA inh,rCAG binder,UHRF1 MBD2 ctr,CSN inh,ATG4B inhibitor,LEDGF integ inh,IN multimer up,TR-FRET interf,LEDGF integ conf
Cc1ccc(S(=O)(=O)N2CCN(C(=O)COC(=O)c3cccnc3Cl)CC2)c(C)c1,-7,-1,-2,-5,-4,66*,-2,7,1
CCCCNC(=O)O[C@H]1CC[C@@]23CCCN2C(=O)CCC[C@H]3[C@H]1C,0,·,0,·,·,-3,·,·,·
Cc1cc(C)c(OC2(c3ccccc3)OC(=O)c3ccccc32)c(C)c1 (stereo unspecified),-2,0,-1,4,-3,31*,3,-9,-5
Cc1cc(=O)oc(C)c1C(=O)Nc1cccc2ccccc12,-2,4,-4,5,-3,30*,0,-2,-1
CCOC(=O)c1cc2c(nc1NC(=S)Nc1ccccc1)CC(C)(C)OC2,0,2,1,1,-2,18*,2,-8,3
Oc1ccc(Br)cc1-c1cc(-c2ccccc2Cl)[nH]n1,7,13,6,-3,22,25*,1,-6,-4
Cc1[nH]c(=O)[nH]c1C(=O)CCCCC(=O)O,2,-2,2,-6,-8,73*,-2,8,60*
O=C(COc1ccccc1C(=O)NCc1ccccc1)Nc1ccc(I)cc1,-7,11,0,·,·,1,·,·,·
NC(=O)NCc1cccc(Cl)c1,-7,-2,-3,4,4,1,·,·,·
CCOC(=O)N1CCN(C(=O)C[C@H]2C[C@@]3(C(=O)OC)C(=C[C@H](C4CCCC4)O[C@@H]3C)N(Cc3ccc(Cl)cc3Cl)C2=O)CC1,-2,5,-4,·,·,-1,·,·,·
COCCCN(C(=O)c1cc2c(s1)CCC2)c1c(N)n(Cc2ccccc2)c(=O)[nH]c1=O,0,13,0,-2,-5,5,·,·,·
CC(=O)N1CCN(c2ccc(NCc3ccco3)cc2)CC1,-1,2,1,0,5,21*,4,-19,-5
COc1ccc(NC(=O)CCCn2cnc3ccccc3c2=O)c(OC)c1,1,4,2,4,-1,16*,-1,2,-13
c1ccc(CNc2ccc(N3CCOCC3)cc2)cc1,0,7,0,-2,-5,15*,2,-10,-6
C=C1CC2C(=O)N(Cc3cc(OC)ccc3OC)C(C(=O)OCC)(C(=O)OCC)C1N2C(=O)OC(C)(C)C (stereo unspecified),-4,-2,-2,-1,-3,50*,2,-9,-9
Cc1nnsc1C(=O)N/N=C/c1ccccc1,4,1,-2,-4,-12,-2,·,·,·
COC(=O)[C@]12C[C@H](CC(=O)NCC34CC5CC(CC(C5)C3)C4)C(=O)N(Cc3cccc4ccccc34)C1=C[C@H](C(C)(C)C)O[C@@H]2C,-3,2,-1,·,·,-3,·,·,·
O=c1cc(-c2cccc([N+](=O)[O-])c2)[nH][nH]1,5,3,19,-4,-1,22*,-2,11,8
C=CCSC1=N/C(=C\c2sccc2C)C(=O)S1,-1,9,-1,-1,4,0,·,·,·
COc1ccc(CC(=O)O/N=C(\N)Cc2cccc3ccccc23)cc1,0,-3,-1,9,-1,14*,-1,3,-1
O=C(CCc1nc2ccccc2c(=O)[nH]1)Nc1ccc(N2CCCCC2)cc1,-1,-4,-4,-4,-5,-2,·,·,·
C[C@H](O)[C@@H]1CN2CCc3ccc(N4CCOCC4)cc3[C@@H]2C[C@@H]1N(C)C(=O)c1ccco1,-2,4,-1,·,·,-1,·,·,·

# Bioassay records deposited in PubChem BioAssay by several laboratories.
